Reference: ChEMBL document CHEMBL4028861, “Selective Nonsteroidal Glucocorticoid Receptor Modulators for the Inhaled Treatment of Pulmonary Diseases” (J Med Chem, 2017)
Converted amounts (≈) assume the structure as drawn.

Assays:
[1] = Drug degradation in dog hepatocytes assessed as 5-hydroxy-indazole formation at 10 uM up to 120 mins by LC-MS/MS analysis; type: ADME, cell-based, Canis lupus familiaris, Hepatocyte; details: 2 h
[2] = Drug degradation in human hepatocytes assessed as 5-hydroxy-indazole formation at 10 uM up to 120 mins by LC-MS/MS analysis; type: ADME, cell-based, Hepatocyte; details: 2 h
[3] = Drug degradation in rat hepatocytes assessed as 5-hydroxy-indazole formation at 10 uM up to 120 mins by LC-MS/MS analysis; type: ADME, cell-based, Hepatocyte; details: 2 h
[4] = Intrinsic clearance in human hepatocytes assessed per million cells; type: ADME, cell-based, Hepatocyte; details: read-out: CLH
[5] = Lipophilicity, log D of the compound by chromatography; type: physicochemical
[6] = Drug degradation in rat hepatocytes at 10 uM up to 120 mins by LC-MS/MS analysis; type: ADME, cell-based, Hepatocyte; details: 2 h
[7] = Drug degradation in human hepatocytes at 10 uM up to 120 mins by LC-MS/MS analysis; type: ADME, cell-based, Hepatocyte; details: 2 h
[8] = Drug degradation in dog hepatocytes at 10 uM up to 120 mins by LC-MS/MS analysis; type: ADME, cell-based, Canis lupus familiaris, Hepatocyte; details: 2 h
[9] = Solubility of the compound in phosphate buffer at pH 7.4 using liquid sample at 20 degreeC; type: physicochemical
Summary of the method: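 Solubility measured in 0.1 M phosphate buffer at pH 7.4 and 20 °C, starting from a 10 mM DMSO stock solution.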

[10] = Solubility of the compound in phosphate buffer at pH 7.4 using solid sample at 23 degreeC; type: physicochemical
Summary of the method: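 Solubility measured in 0.1 M phosphate buffer at pH 7.4 and 23 °C, starting from crystalline solid.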

[11] = Cmax in Wistar Han rat plasma at 0.1 umol/kg, administered as dry powder inhalation by LC-MS/MS analysis; type: ADME; parameters: dose 0.1 umol/kg, route respiratory (INHALATION); details: inhaled or intranasal
[12] = Mean residence time in Wistar Han rat lung at 0.1 umol/kg, administered as dry powder inhalation by LC-MS/MS analysis; type: ADME, tissue-based; details: inhaled or intranasal
Lung [13] = test: Drug uptake in Wistar Han rat lung at 0.1 umol/kg, administered via intratracheal instillation after 4 hrs by LC-MS/MS analysis; type: ADME, tissue-based; details: in vivo, inhaled_or_intranasal
[14] = Thermodynamic solubility of the compound in human intestinal fluid; type: physicochemical; details: read-out: Therm_solubility
[15] = Intrinsic clearance in Wistar Han rat hepatocytes assessed per 10^6 cells; type: ADME, cell-based, Hepatocyte; details: read-out: CLH
[16] = AUC (0 to infinity) in Wistar Han rat lung at 0.1 umol/kg, administered as dry powder inhalation by LC-MS/MS analysis; type: ADME; parameters: dose 0.1 umol/kg, route respiratory (INHALATION), time infinity; details: inhaled or intranasal
Lung [17] = test: Drug uptake in Wistar Han rat lung at 0.1 umol/kg, administered as dry powder inhalation after 4 hrs by LC-MS/MS analysis; type: ADME; details: in vivo, inhaled_or_intranasal
Rattus norvegicus [18] = test: Toxicity in inhaled CRL:CD Sprague Dawley rat model of sephadex induced lung edema assessed as induction of thymic involution administered once per day for 4 days; details: in vivo, inhaled_or_intranasal, 96 h
Summary of the method: (§1)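 Thymic involution scored in the same Sephadex-challenged rats dosed by inhalation, as a sensitive marker of systemic GR agonism.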

[19] = Volume of distribution at steady state in Wistar Han rat at 1 umol/kg, iv administered as bolus dose by LC-MS/MS analysis; type: ADME, organism-based; details: in vivo, read-out: Vdss
[20] = Clearance in Wistar Han rat at 1 umol/kg, iv administered as bolus dose by LC-MS/MS analysis; type: ADME, organism-based; details: in vivo
[21] = Oral bioavailability in Wistar Han rat administered via gavage by LC-MS/MS analysis; type: ADME, organism-based; details: in vivo
[22] = Terminal half life in Wistar Han rat 1 umol/kg, iv administered as bolus dose by LC-MS/MS analysis; type: ADME, organism-based; details: in vivo, read-out: beta t1/2 (converted)
Lung [23] = test: Drug uptake in Wistar Han rat lung at 0.1 umol/kg, administered as dry powder inhalation after 24 hrs by LC-MS/MS analysis; type: ADME, tissue-based; details: in vivo, inhaled_or_intranasal
[24] = Apparent terminal half life in Wistar Han rat lung at 0.1 umol/kg, administered as dry powder inhalation by LC-MS/MS analysis; type: ADME; details: inhaled or intranasal, read-out: betat1/2(app) (converted)
Rattus norvegicus [25] = test: Toxicity in inhaled CRL:CD Sprague Dawley rat model of sephadex induced lung edema assessed as induction of thymic involution administered once per day for 3 days; details: in vivo, inhaled_or_intranasal, 72 h; summary of the method: as §1

For O=[14C](N[C@@H]1CCOC1)c1cccc(-n2ncc3cc(OS(=O)(=O)O)ccc32)c1, the Drug metabolism [1] was “Metabolite_Detected”, the Drug metabolism [2] was “Metabolite_Detected” and the Drug metabolism [3] was “Metabolite_Detected”.

Compound C[C@H](NC(=O)C(F)(F)F)[C@H](Oc1ccc2c(cnn2-c2ccc(F)cc2)c1)c1cccc(OS(=O)(=O)O)c1 has a hepatocyte CLint [4] of less than 2.7 µL/min/1e6 cells.

For C[C@H](NC(=O)C(C)(F)F)[C@H](Oc1ccc2c(cnn2-c2ccc(F)cc2)c1)c1ccc2c(c1)OCC2, the chromatographic logD [5] was 5.7 and the hepatocyte CLint [4] was 14 µL/min/1e6 cells.

For C[C@H](NC(=O)C(C)(F)F)[C@H](Oc1ccc2c(cnn2-c2cccc([14C](=O)N[C@@H]3CCOC3)c2)c1)c1ccc2c(c1)OCCO2, the Drug metabolism [1] was “Metabolite_Detected”, the Drug degradation [6] was “Metabolite_Detected” and the Drug metabolism [2] was “Metabolite_Detected”. The Drug degradation [7] was “Metabolite_Detected”, the Drug metabolism [3] was “Metabolite_Detected” and the Drug degradation [8] was “Metabolite_Detected”.

C[C@H](NC(=O)C(C)(F)F)[C@H](Oc1ccc2c(cnn2-c2ccc(F)cc2)c1)c1ccc2c(c1)OCOC2 showed a chromatographic logD [5] of 5.4 and a hepatocyte CLint [4] of 15 µL/min/1e6 cells.

With C[C@H](NC(=O)C(C)(F)F)[C@H](Oc1ccc2c(cnn2-c2cccc(C(=O)N3CCC[C@@H]3C(N)=O)c2)c1)c1ccccc1 the chromatographic logD [5] was 3.3, the hepatocyte CLint [4] was less than 2.7 µL/min/1e6 cells and the solubility [9] was 36 µM (≈ 20.7 µg/mL).

C[C@H](NC(=O)C(C)(F)F)[C@H](Oc1ccc2c(cnn2-c2cccc(C(=O)NC3CCS(=O)(=O)C3)c2)c1)c1ccccc1 (stereo partly specified) showed a chromatographic logD [5] of 3.8, a hepatocyte CLint [4] of less than 2.7 µL/min/1e6 cells and a solubility thermodynamic [10] of 0.34 µM (≈ 0.203 µg/mL). The solubility [9] was 1 µM (≈ 0.597 µg/mL).

With C[C@H](NC(=O)C(C)(F)F)[C@H](Oc1ccc2c(cnn2-c2cccc(C(=O)N3CCC[C@@H]3C(N)=O)c2)c1)c1ccc2c(c1)OCOC2 the chromatographic logD [5] was 2.9, the hepatocyte CLint [4] was 9.7 µL/min/1e6 cells and the solubility [9] was 19 µM (≈ 12 µg/mL).

Compound C[C@H](NC(=O)C(F)(F)F)[C@H](Oc1ccc2c(cnn2-c2ccc(F)cc2)c1)c1cccc(O)c1 has a chromatographic logD [5] of 5 and a hepatocyte CLint [4] of 33 µL/min/1e6 cells.

Compound COc1cccc([C@@H](Oc2ccc3c(cnn3-c3ccc(F)cc3)c2)[C@H](C)NC(=O)C(F)(F)F)c1 [AZD-5423] has a Cmax [11] of 122 nM, an MRT [12] of 1.5 h and a Drug uptake (Lung [13]) of 1 %ID. For the same compound, the solubility thermodynamic [14] was 12 µM (≈ 5.85 µg/mL), the hepatocyte CLint [15] was 13 µL/min/1e6 cells and the chromatographic logD [5] was 6. The AUC(0-inf) [16] was 18 µM·h, the Drug uptake (Lung [17]) was 0.7 %ID and the ED25 (Rattus norvegicus [18]) was 4.6 µg/kg. It also gave a hepatocyte CLint [4] of 16 µL/min/1e6 cells, a Vd [19] of 23 L/kg and a clearance [20] of 38 mL/min/kg. For the same compound, the bioavailability [21] was 37%, the half-life [22] was 4.7 h and the Drug uptake (Lung [23]) was 0 to 0.4 %ID. It also gave a half-life [24] of 7.5 h.

In the case of CCCC1O[C@@H]2C[C@H]3[C@@H]4CCC5=CC(=O)C=C[C@]5(C)[C@H]4[C@@H](O)C[C@]3(C)[C@]2(C(=O)CO)O1 (stereo partly specified) [BUDESONIDE], the chromatographic logD [5] was 3.4 and the hepatocyte CLint [4] was 20 µL/min/1e6 cells.

CCC(=O)O[C@]1(C(=O)SCF)[C@H](C)C[C@H]2[C@@H]3C[C@H](F)C4=CC(=O)C=C[C@]4(C)[C@@]3(F)[C@@H](O)C[C@@]21C [FLUTICASONE PROPIONATE] gave a Cmax [11] of 24 nM, an MRT [12] of 6.5 h and a solubility thermodynamic [14] of 0.62 µM (≈ 0.31 µg/mL). It also gave a hepatocyte CLint [15] of 28 µL/min/1e6 cells, a chromatographic logD [5] of 4.9 and an AUC(0-inf) [16] of 200 µM·h. For the same compound, the Drug uptake (Lung [17]) was 43 %ID, the hepatocyte CLint [4] was 33 µL/min/1e6 cells and the Vd [19] was 31 L/kg. For the same compound, the clearance [20] was 103 mL/min/kg, the bioavailability [21] was less than 0.1% and the ED25 (Rattus norvegicus [25]) was 3.9 µg/kg. It also gave a half-life [22] of 3.3 h, a Drug uptake (Lung [23]) of 1.9 %ID and a half-life [24] of 4.5 h.

With C[C@H](NC(=O)C(C)(F)F)[C@H](Oc1ccc2c(cnn2-c2cccc(C(=O)N[C@@H]3CCOC3)c2)c1)c1ccc2c(c1)OCCO2 [VELSECORAT] the Cmax [11] was 7.4 nM, the MRT [12] was 23 h and the solubility thermodynamic [14] was 0.6 µM (≈ 0.364 µg/mL). For the same compound, the hepatocyte CLint [15] was 34 µL/min/1e6 cells, the chromatographic logD [5] was 3.7 and the AUC(0-inf) [16] was 740 µM·h. It also gave a Drug uptake (Lung [17]) of 73 %ID, a hepatocyte CLint [4] of 29 µL/min/1e6 cells and a Vd [19] of 0.16 L/kg. For the same compound, the solubility thermodynamic [10] was 0.02 µM (≈ 0.0121 µg/mL), the clearance [20] was 30 mL/min/kg and the bioavailability [21] was less than 0.1%. It also gave an ED25 (Rattus norvegicus [25]) of 40 µg/kg, a half-life [22] of 0.1 h and a Drug uptake (Lung [23]) of 32 %ID. It also gave a half-life [24] of 17 h and a solubility [9] of less than 0.1 µM.
